One series has as its system Human respirovirus 3. Put plainly: Antiviral activity against Parainfluenza virus 3 infected in african green monkey Vero cells assessed as reduction of virus-induced cytopathogenicity at 250 uM. Format: functional, organism-based. In a few lines: (§1)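 Confluent monolayers (HEL fibroblasts, Vero, or HeLa cells as listed) were infected with 100 CCID50 of virus in the presence of varying compound concentrations. Virus-induced cytopathicity or plaque formation was scored once cytopathicity was complete in untreated infected controls. EC50 was taken as the concentration reducing cytopathogenicity or plaque formation by 50%.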
For orientation: Protection from cytopathic effect is a common read-out in antiviral testing.

The test system of series [1] is Human immunodeficiency virus 2. Put plainly: Antiviral activity against Human immunodeficiency virus 2 ROD infected in human CEM cells assessed as reduction of virus-induced giant cell formation at 250 uM after 4 to 5 days. Format: functional, organism-based. The following applies: CCRF-CEM. In outline:
(§2)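 CEM cells at 3 × 10^5 cells/mL were infected with HIV at 100 CCID50 per mL in the presence of compound dilutions. They were held 4–5 days at 37 °C in humidified CO2. Syncytium (giant cell) formation was scored microscopically, and EC50 was taken as the concentration inhibiting giant cell formation by 50%.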

For the next series, the system named is Vero. As to the kind of experiment: Cytotoxicity against african green monkey Vero cells assessed as alteration of cell morphology up to 100 uM by microscopic analysis. Format: cell-based. Particulars: chlorocebus sabaeus. In a few lines: (§3)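 Uninfected host-cell cultures were exposed to compound and examined by microscopy. Cytotoxicity was expressed as the minimum cytotoxic concentration (MCC) causing a microscopically detectable alteration of normal cell morphology.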

In series [2] the test system is Mammalian orthoreovirus 1. As to the kind of experiment: Antiviral activity against Reovirus 1 infected in african green monkey Vero cells assessed as reduction of virus-induced cytopathogenicity at 250 uM. It counts as functional, organism-based. In outline:
as §1

The subject of series [3] is Influenza A virus. Put plainly: Antiviral activity against Influenza A virus H1N1 infected in dog MDCK cells assessed as reduction of virus-induced cytopathogenicity at 250 uM. It counts as functional, organism-based. In outline:
(§4)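 Confluent cell monolayers were infected with 100 CCID50 of virus while exposed to varying compound concentrations. Cytopathicity was scored once it was complete in untreated infected controls. EC50 was taken as the concentration that reduced virus-induced cytopathogenicity by 50%.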

Series [4] relates to Human immunodeficiency virus 1. As to the kind of experiment: Antiviral activity against Human immunodeficiency virus 1 3B infected in human CEM cells assessed as reduction of virus-induced giant cell formation at 250 uM after 4 to 5 days. Format: functional, organism-based. Particulars: CCRF-CEM. In outline:
as §2

Series [5] has as its system Vesicular stomatitis virus. As to the kind of experiment: Antiviral activity against Vesicular stomatitis virus infected in human HeLa cells assessed as reduction of virus-induced cytopathogenicity at 250 uM. Format: functional, organism-based. In outline: as §4
A further series has as its system Human alphaherpesvirus 2. Put plainly: Antiviral activity against Herpes simplex virus 2 G infected in human HEL cells assessed as reduction of virus-induced cytopathogenicity at 250 uM. Format: functional, organism-based. The following applies: strain G. In a few lines:
as §1

For series [6], the system named is Human alphaherpesvirus 1. As to the kind of experiment: Antiviral activity against Herpes simplex virus 1 KOS infected in human HEL cells assessed as reduction of virus-induced cytopathogenicity at 250 uM. Format: functional, organism-based. In outline: as §1
In another series the test system is Punta Toro virus. As to the kind of experiment: Antiviral activity against Punta Toro virus infected in african green monkey Vero cells assessed as reduction of virus-induced cytopathogenicity at 250 uM. Format: functional, organism-based. In outline: as §1
The next series concerns Feline coronavirus. As to the kind of experiment: Antiviral activity against Feline coronavirus infected in cat CRFK cells assessed as reduction of virus-induced cytopathogenicity at 250 uM. It counts as functional, organism-based.
Another series relates to Sindbis virus. Put plainly: Antiviral activity against Sindbis virus infected in african green monkey Vero cells assessed as reduction of virus-induced cytopathogenicity at 250 uM. Format: functional, organism-based. In a few lines: as §1
The subject of another series is MDCK. As to the kind of experiment: Cytotoxicity against dog MDCK cells assessed as alteration of cell morphology up to 100 uM by microscopic analysis. Format: cell-based, Canis lupus familiaris. In a few lines:
as §3

The test system of the next series is Felid alphaherpesvirus 1. As to the kind of experiment: Antiviral activity against Feline herpes virus infected in cat CRFK cells assessed as reduction of virus-induced cytopathogenicity at 250 uM. It counts as functional, organism-based.
A further series deals with Coxsackievirus B4. Put plainly: Antiviral activity against Coxsackievirus B4 infected in african green monkey Vero cells assessed as reduction of virus-induced cytopathogenicity at 250 uM. It counts as functional, organism-based. In a few lines: as §1
For series [7], the system named is Respiratory syncytial virus. As to the kind of experiment: Antiviral activity against Respiratory syncytial virus long infected in human HeLa cells assessed as reduction of virus-induced cytopathogenicity at 250 uM. Format: functional, organism-based. In outline:
as §1

Series [8] relates to Influenza A virus. Put plainly: Antiviral activity against Influenza A virus H3N2 infected in dog MDCK cells assessed as reduction of virus-induced cytopathogenicity at 250 uM. Format: functional, organism-based. In a few lines: as §4
The subject of the next series is HEL. As to the kind of experiment: Cytotoxicity against human HEL cells assessed as alteration of cell morphology up to 100 uM by microscopic analysis. It counts as cell-based. In outline: as §3
For series [9], the system named is Human alphaherpesvirus 1. Put plainly: Antiviral activity against thymidine kinase-deficient, ACV-resistant Herpes simplex virus 1 KOS infected in human HEL cells assessed as reduction of virus-induced cytopathogenicity at 250 uM. It counts as functional, organism-based. In a few lines: as §4
The subject of series [10] is Vesicular stomatitis virus. Put plainly: Antiviral activity against Vesicular stomatitis virus infected in human HEL cells assessed as reduction of virus-induced cytopathogenicity at 250 uM. It counts as functional, organism-based. In outline: as §4
A short description of series [11]: Cytotoxicity against cat CRFK cells assessed as alteration of cell morphology up to 100 uM by microscopic analysis. It counts as cell-based, Felis catus. In outline: as §3
The test system of the next series is Influenza B virus. As to the kind of experiment: Antiviral activity against Influenza B virus infected in dog MDCK cells assessed as reduction of virus-induced cytopathogenicity at 250 uM. Format: functional, organism-based. In a few lines: as §4
The next series deals with HeLa. As to the kind of experiment: Cytotoxicity against human HeLa cells assessed as alteration of cell morphology up to 100 uM by microscopic analysis. Format: cell-based. In a few lines:
as §3

Structures are written as SMILES. Active and inactive are the calls of the source. How the calls were made is not given here.

With `CCOP(=O)(OCC)[C@H]1C[C@H](C(=O)Nc2ccc([N+](=O)[O-])cc2)ON1C` (mixture of isomers), the inhibition entry (in the series with Human respirovirus 3; in [1]; in series [2]; in the series on Influenza A virus [3]; in [4]; in series [5]) was “inactive” in each case. The inhibition result with Human alphaherpesvirus 2, with Human alphaherpesvirus 1 [6], in the series with Punta Toro virus, with Feline coronavirus, in the series on Sindbis virus and in the series with Felid alphaherpesvirus 1 was “inactive” each time. For the same compound, the inhibition result (in the series with Coxsackievirus B4; in series [7]; in the series on Influenza A virus [8]; in the series on Human alphaherpesvirus 1 [9]; in series [10]; with Influenza B virus) was “inactive” throughout. Also, the Activity entry (with Vero; in the series on MDCK; in the series with HEL; in series [11]; in the series on HeLa) was “Non-toxic” throughout.
For `CCOP(=O)(OCC)[C@@H]1C[C@H](C(=O)Nc2ccc([N+](=O)[O-])cc2)ON1C` (racemic), the inhibition result (in the series with Human respirovirus 3; in [1]; in series [2]; in the series on Influenza A virus [3]; in series [4]; in series [5]) was “inactive” in each case. The inhibition result with Human alphaherpesvirus 2, with Human alphaherpesvirus 1 [6], in the series with Punta Toro virus, in the series with Feline coronavirus, in the series on Sindbis virus and in the series on Felid alphaherpesvirus 1 was “inactive” in each case. Moreover, the inhibition result (in the series with Coxsackievirus B4; in series [7]; in the series with Influenza A virus [8]; with Human alphaherpesvirus 1 [9]; in series [10]; in the series with Influenza B virus) was “inactive” each time. Moreover, the Activity entry (with Vero; in the series on MDCK; with HEL; in series [11]; in the series with HeLa) was “Non-toxic” each time.
For `CCOP(=O)(OCC)[C@@H]1C[C@H](C(=O)Nc2cc(OC)c(OC)cc2C(C)=O)ON1C` (mixture of isomers), the inhibition entry (in the series on Human respirovirus 3; in series [1]; in series [2]; with Influenza A virus [3]; in [4]; in series [5]) was “inactive” each time. Further, the inhibition result in the series with Human alphaherpesvirus 2, in the series with Human alphaherpesvirus 1 [6], in the series with Punta Toro virus, in the series on Feline coronavirus, in the series with Sindbis virus and in the series on Felid alphaherpesvirus 1 was “inactive” in each case. The inhibition entry (in the series on Coxsackievirus B4; in [7]; in the series with Influenza A virus [8]; with Human alphaherpesvirus 1 [9]; in [10]; in the series on Influenza B virus) was “inactive” throughout. The Activity result (in the series with Vero; with MDCK; in the series on HEL; in series [11]; in the series with HeLa) was “Non-toxic” each time.
With `CCOP(=O)(OCC)[C@H]1C[C@H](C(=O)Nc2cccc(Cl)c2)ON1C` (mixture of isomers), the inhibition entry (in the series on Human respirovirus 3; in [1]; in [2]; with Influenza A virus [3]; in [4]; in series [5]) was “inactive” each time. The inhibition result in the series on Human alphaherpesvirus 2, in the series with Human alphaherpesvirus 1 [6], with Punta Toro virus, in the series with Feline coronavirus, in the series with Sindbis virus and in the series on Felid alphaherpesvirus 1 was “inactive” each time. Further, the inhibition entry (in the series with Coxsackievirus B4; in series [7]; in the series with Influenza A virus [8]; in the series on Human alphaherpesvirus 1 [9]; in series [10]; with Influenza B virus) was “inactive” each time. Also, the Activity result (with Vero; in the series on MDCK; in the series with HEL; in [11]; in the series with HeLa) was “Non-toxic” in each case.
Take `CCOP(=O)(OCC)[C@@H]1C[C@H](C(=O)Nc2ccccc2Cl)ON1C` (mixture of isomers): the inhibition result (in the series with Human respirovirus 3; in [1]; in [2]; in the series on Influenza A virus [3]; in [4]; in series [5]) was “inactive” each time. In addition, the inhibition entry with Human alphaherpesvirus 2, in the series with Human alphaherpesvirus 1 [6], with Punta Toro virus, with Feline coronavirus, in the series on Sindbis virus and with Felid alphaherpesvirus 1 was “inactive” throughout. Further, the inhibition result (in the series on Coxsackievirus B4; in series [7]; in the series with Influenza A virus [8]; with Human alphaherpesvirus 1 [9]; in series [10]; in the series with Influenza B virus) was “inactive” throughout. Moreover, the Activity entry (in the series with Vero; with MDCK; in the series on HEL; in series [11]; in the series on HeLa) was “Non-toxic” in each case.
Consider `CCOP(=O)(OCC)[C@@H]1C[C@@H](C(=O)Nc2ccccc2Cl)ON1C` (racemic), for which the inhibition result (in the series on Human respirovirus 3; in series [1]; in series [2]; with Influenza A virus [3]; in series [4]; in [5]) was “inactive” throughout. The inhibition result in the series with Human alphaherpesvirus 2, in the series with Human alphaherpesvirus 1 [6], in the series on Punta Toro virus, with Feline coronavirus, with Sindbis virus and in the series on Felid alphaherpesvirus 1 was “inactive” throughout. The inhibition entry (in the series on Coxsackievirus B4; in series [7]; in the series on Influenza A virus [8]; with Human alphaherpesvirus 1 [9]; in series [10]; with Influenza B virus) was “inactive” each time. The Activity result (with Vero; in the series with MDCK; with HEL; in [11]; with HeLa) was “Non-toxic” throughout.

These data come from ChEMBL document CHEMBL2331506, “Design, synthesis, antiviral and cytostatic evaluation of novel isoxazolidine nucleotide analogues with a carbamoyl linker” (Bioorg Med Chem, 2013).
